For assay [1], the system named is PC-3. In words: Induction of cellular senescence in human PC3 cells assessed as increase in nuclear size at 10 uM incubated for 24 hrs by phase contrast microscopy. The format is functional, cell-based. The method in brief: (§1)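 LN229 and PC3 cells, 12×10^4 per well in 6-well plates, treated with 10 µM compound for 24 h. Senescence-associated β-gal staining: fixed in 2% formaldehyde/0.2% glutaraldehyde for 10 min at RT, stained with 1 mg/mL X-gal at 37 °C for 24 h without CO2. Blue cells counted in at least 10 fields at 10x and given as percent of total; four independent experiments. Morphology viewed by phase contrast at ×100.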

For the next assay, the system named is Granta-519. In words: Induction of apoptosis in human GRANTA-519 cells assessed as increase in caspase-3/7 activation at 10 uM incubated for 48 hrs by luminometric caspase-glo 3/7 assay. The format is functional, cell-based. The method in brief:
(§2)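 Cells in RPMI or DMEM with 10% heat-inactivated FBS and penicillin/streptomycin, 37 °C, 5% CO2, treated with 10 µM compound for 48 h. Caspase-3 and caspase-7 activity read by luminescent Caspase-Glo 3/7 assay, reported as fold induction over untreated cells; mean ± SD of three independent experiments, each in triplicate.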

Assay [2] has as its system Jurkat. Description: Antiproliferative activity against human Jurkat cells assessed as reduction in cell viability incubated for 48 hrs by cell titer-glo assay. The assay is classed as functional, cell-based. The method, boiled down: (§3)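 Dose-response: cells plated, treated 24 h later for 48 h, then ATP measured by CellTiter-Glo luminescence. IC50 given as mean ± SD from three independent experiments, each in triplicate. Fibroblasts came from individuals. Cells were kept in RPMI or DMEM with 10% heat-inactivated FBS and penicillin/streptomycin at 37 °C, 5% CO2.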
Background: ATP-based viability assays read luminescence as a measure of living cells.

Assay [3] deals with PC-3. In words: Antiproliferative activity against human PC3 cells assessed as reduction in cell viability incubated for 48 hrs by cell titer-glo assay. The format is functional, cell-based. The note with it: PC-3, 48 h. The method, boiled down:
as §3

For assay [4], the system named is PC-3. In words: Antiproliferative activity against human PC3 cells assessed as reduction in cell viability at 10 uM incubated for 48 hrs in presence of Cu2+ ion by MTT assay. The assay is classed as functional, cell-based. The method in brief: (§4)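 LN229 and PC3 cells plated, then 24 h later given 10 µM compound with or without 15 µM ZnCl2, CuCl2, FeCl2 or FeCl3 for 48 h. Medium replaced, MTT (12 mM solution) added for 4 h, formazan dissolved in DMSO, absorbance read at 540 nm. Percent viable versus untreated; mean ± SD of three experiments in triplicate.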
For orientation: Tetrazolium assays rely on reduction of a dye to a coloured formazan, in cell work by metabolically active cells.

In assay [5] the test system is LN-229. In words: Induction of cell morphological changes in human LN229 cells assessed as random membrane blebbing at 10 uM incubated for 24 to 48 hrs by phase contrast microscopy. The format is functional, cell-based. The method in brief:
(§5)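 LN229 and PC3 cells exposed to 10 µM compound for the indicated time-points, then imaged live by phase-contrast microscopy for morphology.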

The species named for the next assay is Homo sapiens. In words: Antiproliferative activity against human SP53 cells assessed as reduction in cell viability at 10 uM incubated for 48 hrs by cell titer-glo assay. The assay is classed as functional, cell-based. The method, boiled down:
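Cells plated and treated 24 h later with 10 µM compound for 48 h; viable cells quantified by CellTiter-Glo ATP luminescence. Expressed as percentage of viable cells relative to untreated; mean ± SD of three independent experiments, each in triplicate.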

Assay [6] has as its system PC-3. Description: Induction of apoptosis in human PC3 cells assessed as necrotic cells at 10 uM incubated for 24 hrs by annexin V-FITC and propidium iodide staining based flow cytometry analysis (reference value: 0.30 %). The format is functional.
Assay [7] deals with Jurkat. Description: Cell cycle arrest in human Jurkat cells assessed as increase in cell accumulation at G0/G1 phase at 10 uM incubated for 24 hrs by propidium iodide staining based flow cytometry analysis. The assay is classed as functional. In general terms: In flow cytometry, cells or beads pass a laser one at a time.
For assay [8], the system named is PC-3. In words: Cell cycle arrest in human PC3 cells assessed as cell accumulation at G2/M phase at 10 uM incubated for 24 hrs by propidium iodide staining based flow cytometry analysis relative to control. The format is functional.
Assay [9] deals with PC-3. In words: Induction of apoptosis in human PC3 cells assessed as late apoptotic cells at 10 uM incubated for 24 hrs by annexin V-FITC and propidium iodide staining based flow cytometry analysis (reference value: 0.52 %). The format is functional.
The test system of assay [10] is PC-3. In words: Inhibition of colony formation in human PC3 cells at 10 uM incubated for 4 hrs by crystal violet staining based colony counting method. The format is functional, cell-based. The method in brief: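 LN229 and PC3 cells treated for 4 h with compound (10 µM) or with etoposide (30 µM positive control), washed, trypsinized and replated at 3000 cells per 60-mm plate. Colonies grown 7–10 days, fixed and stained with 0.5% crystal violet in 70% ethanol, and counted. Reported as percent of control; four independent experiments, each in duplicate.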

Another assay deals with JeKo-1. In words: Induction of apoptosis in human JeKo1 cells assessed as increase in caspase-3/7 activation at 10 uM incubated for 48 hrs by luminometric caspase-glo 3/7 assay. The format is functional, cell-based. The method, boiled down:
as §2

Assay [11] relates to LN-229. Description: Antiproliferative activity against human LN229 cells assessed as reduction in cell viability at 10 uM incubated for 48 hrs in presence of Cu2+ ion by MTT assay. The assay is classed as functional, cell-based. The method, boiled down: as §4
For the next assay, the system named is MCF7. Description: Induction of apoptosis in human MCF7 cells assessed as increase in caspase-3/7 activation at 10 uM incubated for 48 hrs by luminometric caspase-glo 3/7 assay. The format is functional, cell-based. The method, boiled down: as §2
Assay [12] deals with PC-3. In words: Induction of cellular senescence in human PC3 cells assessed as wider cells at 10 uM incubated for 24 hrs by phase contrast microscopy. The format is functional, cell-based. The method in brief: as §1
In a further assay the test system is DNA. Description: Induction of DNA damage in human Z138 cells assessed as gammaH2AX phosphorylation at Ser139 residue at 10 uM incubated for 4 hrs by Flow cytometry analysis. The assay is classed as cell-based. The method in brief: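 Z-138 and LN229 cells treated 4 h with 10 µM compound or 1 µM doxorubicin. Fixed in 3.7% formaldehyde on ice, permeabilized with 0.2% Triton X, stained with rabbit anti-pS139 H2A.X (1:400) and Alexa 555 secondary, then analysed by flow cytometry. Fold γH2AX fluorescence versus untreated; mean ± SD of three experiments.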

Assay [13] concerns LN-229. Description: Cell cycle arrest in human LN229 cells assessed as cell accumulation at S phase at 10 uM incubated for 48 hrs by propidium iodide staining based flow cytometry analysis relative to control. The format is functional.
For assay [14], the system named is PC-3. In words: Cell cycle arrest in human PC3 cells assessed as cell accumulation at sub-G1 phase at 10 uM incubated for 48 hrs by propidium iodide staining based flow cytometry analysis relative to control. The format is functional.
Assay [15] has as its system LN-229. Description: Metal chelating activity in human LN229 cells assessed as decrease in intracellular concentration of labile zinc ions by measuring reduction in zinquin-Zn2+ complex formation incubated for 12 hrs followed by incubation with fluorophore-zinquin for 30 mins by spectrofluorometric analysis. The assay is classed as cell-based. The method in brief: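 LN229 cells were treated 12 h, trypsinized, pelleted and checked by Trypan Blue. Then 6x10⁶ cells in 1 mL PBS were loaded with Zinquin 25 μM for 30 min at 37 °C in the dark. Fluorescence was read at ex 370/em 475 nm with a 400–600 nm scan, normalized to cell number, untreated set to 100; four independent experiments.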

Assay [16] has as its system PC-3. In words: Induction of cell morphological changes in human PC3 cells assessed as cell rounding at 10 uM incubated for 24 to 48 hrs by phase contrast microscopy. The assay is classed as functional, cell-based. The method, boiled down: as §5
In assay [17] the test system is PC-3. Description: Induction of cellular senescence in human PC3 cells assessed as larger volume of cell at 10 uM incubated for 24 hrs by phase contrast microscopy. The assay is classed as functional, cell-based. The method in brief:
as §1

In assay [18] the test system is PC-3. In words: Cell cycle arrest in human PC3 cells assessed as cell accumulation at G1 phase at 10 uM incubated for 48 hrs by propidium iodide staining based flow cytometry analysis relative to control. The assay is classed as functional.

One may read the pIC50 as −log10 of the IC50, conventionally taken in molar units.

pIC50: −log10 of the molar value. Activity calls are given as the source filed them. No cut-off for these calls is given here.

For `CN(CCNCc1ccccn1)CCNCc1ccccn1`, the result in the assay on PC-3 [1], in the assay on Granta-519, with LN-229 [5], in the assay listed under Homo sapiens, in the assay with Jurkat [7] and in the assay with JeKo-1 was Active. The outcome in the assay with MCF7, with PC-3 [12], in the assay on PC-3 [16] and with PC-3 [17] was Active. In addition, the values for the pIC50 with Jurkat [2] and with PC-3 [3] were 5.70 and 4.95, respectively. In addition, the outcome with PC-3 [4], in the assay with LN-229 [11] and in the assay with DNA was inactive. In addition, the Activity in the assay on PC-3 [6] was 1.78%; in the assay on PC-3 [8], 19.7%; with PC-3 [9], 2.13%; in the assay with LN-229 [13], 13.5%; with PC-3 [14] it was 19.6%; in the assay with LN-229 [15], “Dose-dependent effect”. The Activity in the assay with PC-3 [18] came out at 57.2%. Besides, the inhibition entry in the assay on PC-3 [10] was “inactive”.
With `c1ccc(CNCCN(CCNCc2ccccn2)Cc2ccc3ccccc3c2)nc1`, the result in the assay on PC-3 [1], in the assay on Granta-519, in the assay with LN-229 [5], in the assay filed under Homo sapiens, in the assay on Jurkat [7] and in the assay with JeKo-1 was Active. The result with MCF7, in the assay on PC-3 [12], in the assay with PC-3 [16] and with PC-3 [17] was Active. Further, the pIC50 is 5.50 in the assay on Jurkat [2] and 4.96 in the assay with PC-3 [3]. Also, the outcome with PC-3 [4], in the assay with LN-229 [11] and in the assay with DNA was inactive. In addition, the Activity is 1.53% with PC-3 [6]; 17.2% with PC-3 [8]; 2.17% in the assay with PC-3 [9]; 10.8% in the assay on LN-229 [13]; 4.8% in the assay with PC-3 [14]; “Dose-dependent effect” in the assay with LN-229 [15]. Besides, the Activity in the assay with PC-3 [18] amounted to 73.4%. Further, in the assay with PC-3 [10], the inhibition entry was “inactive”.

Source of the values: ChEMBL document CHEMBL4376884, “Toward a Rational Design of Polyamine-Based Zinc-Chelating Agents for Cancer Therapies” (J Med Chem, 2020).
